Source: PubChem
FAS TE block – FAS thioesterase domain inhibitors, primary screen, biochemical, fluorescence intensity, uHTS | recombinant FAS-TE, OMFH fluorogenic substrate, fluorescence endpoint | inhibition, % at 15 µM | hit rate 0.67% among 360,000 | AID 602261, 2012;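 active = compounds whose normalised, plate-corrected inhibition of enzyme fluorescence in the single-dose primary screen is 50% or more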
GRIN3A LBD mod – binders of NR3A ligand-binding domain, primary screen, biophysical, differential scanning fluorimetry, uHTS; NR3A LBD differential scanning fluorimetry, Tm shift; 0% = protein alone, 100% = glycine-bound protein; Tm shift relative to glycine control, % at 25 µM; hit rate 2.5% among 340,000; AID 1259313, 2017;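 active = melting temperature shift of at least 10% of the positive control shift, at one fixed dose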
iPSC survival up – enhancers of single-cell hiPSC survival, primary screen, ATPlite luminescence; AID 602274, 2012; hit rate 0.044% among 360,000; 100% = ROCK inhibitor wells, 0% = DMSO; survival enhancement, % at 20 µM; in the data active = survival enhancement above about 18%;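 note: cells exposed to compounds for 16 hours before the ATP read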
H9c2 protect – cardioprotection against H2O2-induced cell death, primary screen, uHTS, H9c2 cells, ATPLite luminescence | H9c2 cardiomyocytes, H2O2 injury protection, 2 h | protection from H2O2 cell death, % at 20 µM | hit rate 0.63% among 360,000 | AID 588492, 2011;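 active = compounds giving at least 50% protection of heart cells from peroxide-induced death in the single-dose screen, raw or plate-pattern-corrected value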
SENP1 inh – human SENP1 catalytic domain inhibitors, primary screen, biochemical, FRET, uHTS. hit rate 0.21% among 360,000. recombinant SENP1 catalytic domain, CyPet-SUMO1-YPet FRET cleavage. inhibition, % at 10 µM. Sentrin-specific protease 1 (Homo sapiens), Q9P0U3. AID 624204, 2012;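 active = inhibition at least 30% at 10 µM, raw YFP signal under a set limit, fluorescence ratio 0.5 to 1.5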
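Compound: 10 µM single point, 0.5% DMSO; Test system: hSENP1 catalytic domain, recombinant; Timing: 50 min reaction at room temperature; Technique: FRET, CFP and YFP emission; Control set: no-enzyme wells low, DMSO-plus-enzyme wells high control.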
Arr AP2 block – inhibitors of beta-arrestin/AP2 binding, primary screen, biochemical, GPCR trafficking, flow cytometry; beta-arrestin 1 C-terminal peptide binding to AP2 beta2-adaptin appendage (human); FITC-arrestin peptide / GST-AP2 beads; AP2 beta2 appendage carries R879A mutation; inhibition, % at 10 µM; hit rate 0.31% among 340,000; AID 504490, 2011;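 active = inhibition above a set limit, near 3 SD of compounds lacking own fluorescence, cut at about 54% in these data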
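Material – AP2 appendage R879A on GSH beads · Buffer or medium – PBS with 0.05% Tween 20 and 0.1% BSA · Probe or stimulus – fluorescein-tagged arrestin peptide at 50 nM final · Incubation – compound with beads 12 min RT, then probe 1 h RT · Detection – high-throughput flow cytometry of beads, ex 488, em 535 nm · Evaluation – percent response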
Hits are given with their value; i = inactive; nt = no result given. Hits are enriched below; roughly 4% of the tested compounds scored in any of these assays.

SMILES	FAS TE block	GRIN3A LBD mod	iPSC survival up	H9c2 protect	SENP1 inh	Arr AP2 block
O=[N+]([O-])c1nc2ccccc2[nH]1	i	i	i	i	i	i
C=CCOC(=O)C1=C[C@H](c2cn(C(C)=O)c3ccccc23)C[C@H](OCc2ccc(CO)cc2)O1	i	i	i	51	i	i
COc1ccc(NC(=O)Nc2ccccc2F)cc1Cl	i	20	i	i	i	i
Cn1ccc2c(-c3ccc(C(=O)O)cc3)cc3c(c21)C1CCC3O1 (configuration not stated)	i	nt	i	i	i	nt
C[C@H](CO)N1C[C@H](C)[C@@H](CN(C)Cc2ccc(C(=O)O)cc2)Oc2ncc(Br)cc2C1=O	i	nt	i	i	i	nt
CC(=O)c1c(O)cc(C(C)C)n(-c2ccccc2)c1=O	i	12	i	i	i	i
COc1cc2c(cc1OC)CN(CC(=O)Nc1ccccc1C#N)CC2	i	i	i	74	i	i
CCOC(=O)C(C)On1c(-c2cccc(Cl)c2)nc2ccc([N+](=O)[O-])cc21 (configuration not stated)	i	10	i	i	i	i
CC1=C(C(=O)N2CCCCCC2)CC(CC(=O)NC2CCCCC2)C(=O)N1CCC1=CCCCC1 (configuration not stated)	i	nt	i	nt	i	nt
Oc1c(C=C2N=c3ccccc3=N2)sc(=S)n1-c1ccc(F)cc1	i	i	i	i	i	i
O=C(Nc1ccc(-c2csc(Nc3ccc(Cl)cc3)n2)cc1)c1cc([N+](=O)[O-])cc(C(F)(F)F)c1	i	20	i	i	i	i
N/C(=N\NC(=O)c1sccc1OCc1ccc(Cl)cc1Cl)c1ccccn1	i	i	i	55	i	i
Clc1ccc2c(N/N=C/c3cccnc3)ccnc2c1	i	i	i	i	i	i
Cc1c(C(=O)Nc2ccc3c(c2)OCO3)sc2nc(-c3ccccc3)cn12	i	27	i	i	i	i
N#C/C(=C/c1ccc(-c2ccc([N+](=O)[O-])cc2)o1)C(=O)Nc1nc(-c2cccs2)cs1	i	i	i	i	i	i
O=C(Nc1ccc(Oc2cccnc2)cc1)C1CCN(Cc2cc(Cl)ccc2O)CC1	i	88	i	i	i	i
COc1cccc(C(=Cc2ccc([N+](=O)[O-])cc2)C(=O)O)c1	i	nt	i	i	i	nt
CC1CCN(S(=O)(=O)c2ccc3c(c2)C(Cl)(Cl)C(=O)N3)CC1	i	nt	i	i	i	nt
COc1ccc(NC(=O)C2(C)Cc3c(-c4cccc(C(N)=O)c4)ccnc3O2)cc1 (configuration not stated)	i	nt	i	i	i	nt
Cc1cccc(N=Cc2cc(Br)cc(Cl)c2O)c1	i	i	i	54	i	i
COc1cc(C(O)c2nc(-c3ccc(C)c(C)c3)cs2)ccc1F (configuration not stated)	i	nt	i	i	i	nt
C=CCN(CC=C)CC(=O)Nn1c(C)ccc1C	i	i	i	i	i	i
O=C(c1cc2nc(-c3ccccc3)cc(-c3ccccc3)n2n1)N1CCCC1	i	i	i	i	i	i
CCOc1ccc(N=Cc2ccc([N+](=O)[O-])cc2)c(O)c1	i	nt	i	i	39	nt
CC(=O)Nc1ccc(/C=C/c2nc(-c3ccccc3O)n[nH]2)cc1	i	21	i	i	i	i
CCOc1cc(/C=N\NC(=O)c2ccc(NC(=O)C(C)(C)C)cc2)ccc1OC(=O)c1cccc(C)c1	i	i	i	66	i	i
